# Only some compounds are listed: those with a hit (about 3.4% of all), similar ones and a draw of the others.
# rRNA inh HTS – reduced GFP signal of wild-type E. coli, primary screen, bacterial rRNA inhibitor project, GFP/RFP fluorescence, OD600, single point; E. coli WT GFP vs humanized-ribosome RFP mutants, 24 h; stronger effect = lower value; DMSO median 0, no signal -100; GFP signal change (wild-type ribosome), % (test concentration not listed); 350,000 tested, 1.6% active; AID 720706, 2013;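 active = significant combined selectivity score with lowered wild-type GFP, culture density cut under 30%, mutant RFP and density less affected; inactive = any of these conditions unmet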
# S100A4 MyoIIA – inhibitors of S100A4-myosin IIA peptide binding, primary screen, biochemical, fluorescence polarization, TAMRA-MyoIIA peptide; AID 652163, 2013; inhibition, % at 10.7 µM; Protein S100-A4 (Homo sapiens), P26447; 360,000 tested, 0.14% active;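 active = mean inhibition of at least 70% across replicates, with every replicate also reaching that level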
#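 Assay system: human S100A4 monomer with TAMRA-labelled myosin IIA peptide / Buffer or medium: Calcium-containing HEPES buffer, pH 7.2 / Reagent: TAMRA-labelled myosin IIA heavy-chain peptide probe, 5 nM / Compound: one dose per compound / Timing: polarization read 5 min after assay mix addition, stable 5–60 min / Benchmarks: neutral control DMSO, positive control TFP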
# ERAP1 inh – human ERAP1 aminopeptidase inhibitors, primary screen, biochemical, single point, plate reader; recombinant ERAP1, Leu-AMC fluorescence, 60 min; 340,000 tested, 0.15% active; Endoplasmic reticulum aminopeptidase 1 (Homo sapiens), Q9NZ08; AID 652197, 2013; inhibition, % at 10.7 µM;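 active = mean replicate inhibition of at least 30%, or all replicates individually reaching that 30% level; inactive = mean below 30% and not every replicate reaching it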;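 also: 0% = neutral control wells and 100% = L-leucinethiol positive control wells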
# SIRT5 block – SIRT5 desuccinylase inhibitors, primary screen, biochemical, fluorescence imaging, single point, set 5 | Purified SirT5, succinyl-peptide AMC, trypsin-coupled fluorescence | inhibition, % at 15 µM | 330,000 tested, 1.1% active | AID 652115, 2013; in the data active = inhibition above about 15%
# E-selectin induc – E-selectin induction in HUVECs, primary screen, imaging, HUVEC, immunofluorescence imaging, single point. activation, % at 7.58 µM. normalized: neutral wells 0, TNF-alpha wells 100. 260,000 tested, 0.37% active. AID 686992, 2013;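 active = mean E-selectin-positive cell signal at least 10% of the positive control, reached in at least 60% of replicates, without over 20% cell loss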
# Target sequence (P16581 whole entry, looked up): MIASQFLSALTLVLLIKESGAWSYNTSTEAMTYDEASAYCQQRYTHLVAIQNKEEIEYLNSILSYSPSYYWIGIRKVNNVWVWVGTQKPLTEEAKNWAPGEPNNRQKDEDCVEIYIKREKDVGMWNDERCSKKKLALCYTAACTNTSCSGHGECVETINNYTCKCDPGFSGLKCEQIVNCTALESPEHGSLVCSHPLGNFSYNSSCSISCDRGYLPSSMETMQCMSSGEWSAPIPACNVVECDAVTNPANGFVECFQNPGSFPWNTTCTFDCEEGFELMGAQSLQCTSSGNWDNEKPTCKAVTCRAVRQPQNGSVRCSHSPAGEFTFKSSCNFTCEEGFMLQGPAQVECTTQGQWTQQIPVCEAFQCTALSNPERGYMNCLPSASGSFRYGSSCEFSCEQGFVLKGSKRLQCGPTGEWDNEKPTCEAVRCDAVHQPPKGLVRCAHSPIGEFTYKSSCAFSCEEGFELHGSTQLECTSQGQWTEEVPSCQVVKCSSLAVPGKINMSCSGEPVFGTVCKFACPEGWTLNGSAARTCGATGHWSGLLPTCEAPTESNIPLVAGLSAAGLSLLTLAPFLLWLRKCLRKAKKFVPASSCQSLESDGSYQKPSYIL
#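 Test system: HUVEC; input: 3,000 HUVEC/well; measured by: immunofluorescence imaging; read-out: % PE-positive cells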
# AF4-AF9 inh – inhibitors of AF4 peptide binding to AF9, primary screen, biochemical, AlphaScreen, biotin-AF4 peptide, FLAG-AF9, single point. inhibition, % at 10 µM. Protein AF-9 (Homo sapiens), P42568. 350,000 tested, 0.47% active. AID 651704, 2012;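 active = every replicate reaching a set inhibition limit, whatever the replicate mean, cut at about 25% in these data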;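 also: 0% = plate neutral control median and 100% = total signal loss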
# Starred values were filed as active, the others as inactive; . = not tested or not shown; ! = a repeat was not active.
SMILES,rRNA inh HTS,S100A4 MyoIIA,ERAP1 inh,SIRT5 block,E-selectin induc,AF4-AF9 inh
CCOC(=O)c1csc(NC(=O)c2cc(=O)c3ccccc3o2)n1,-26*,4,4,0,.,-3
CC1CCN(C(=O)c2[nH]cnc2C(=O)NCc2ccc(CNC(=O)OC(C)(C)C)cc2)CC1,9,-3,-1,17*,0,2
Cc1ccn2c(NC3CCCCC3)c(-c3cccc(-c4cccc(Cl)c4)c3)nc2c1,62,-23,-2,16*,.,8
COc1ccc(CC(=O)NCC2CCCN(Cc3ccccc3Cl)C2)cc1 (centres undefined),-4,-4,-1,17*,0,-2
C[C@@H]1CN([C@@H](C)CO)C(=O)c2cccc(NC(=O)Nc3ccccc3)c2O[C@@H]1CN(C)Cc1ccc(C(F)(F)F)cc1,-7,-2,3,103*,.,1
Fc1cccc(F)c1-c1nc(-c2ccncc2)no1,5,1,-5,20*,3,-1
C[C@@H]1C/C=C/C[C@H](c2ccc3c(c2)OCO3)NC(=O)[C@@H](C)N(C)C(=O)c2ccccc2O1,3,.,.,.,.,.
Cc1ccc2nc3c(cc(C(=O)NCC4CCCO4)c(=N)n3CCCOC(C)C)c(=O)n2c1 (centres undefined),.,25,.,.,.,-1
COCC(=O)N(C)C[C@H]1Oc2ncc(C#Cc3ccc(F)cc3)cc2C(=O)N([C@H](C)CO)C[C@H]1C,3,5,-1,-8,0,-2
CCOc1cc(C(=O)NC(CC(=O)O)c2ccc(OC3CCCC3)cc2)cc(OCC)c1OCC (centres undefined),1,1,3,24*,1,-1
CC(C)C#Cc1ccc2c(c1)O[C@@H](CN(C)Cc1ccccc1)[C@@H](C)CN([C@@H](C)CO)S2(=O)=O,-5,4,2,17*,0,6
CC[C@H](C)Cc1cn([C@@H](CCCN=C(N)N)C(=O)NCCCCCCCCCCC(=O)N2CCNCC2)nn1,-37*,5,2,-3,0,-29
COc1cc(CCc2ccccc2)c(C(=O)O)c(O)c1CC=C(C)C,.,-2,-1,.,.,3
COc1ccc(NC(=O)Nc2ccc3c(c2)CC(=O)N([C@@H](C)CO)C[C@@H](C)[C@H](CN(C)S(=O)(=O)c2ccc(F)cc2)O3)cc1,1,-4,0,5,0,3
O=C(C1CCCC1)N1CC[C@@H]2[C@@H](CO)Nc3ccc(-c4cccc(F)c4)cc3[C@@H]21,-47,-3,0,-8,1,25*
COc1ccc2c3c(n(C)c2c1)[C@H](CO)N(C(=O)Nc1ccc(F)cc1)CC31CCN(Cc2cccnc2)CC1,0,.,.,.,0,19
O=S(=O)(c1ccccc1)N1CC2(C1)[C@H](c1ccccc1)[C@H](CO)N2CCC(F)(F)F,-13,-15,1,17*,0,0
Oc1ccccc1/C=N/[n+]1ccccc1,5,-4,97*,-18,.,6
C[C@H](O)[C@@H]1CN2CCc3c([nH]c4ccc(-c5ccc6c(c5)OCO6)cc34)[C@@H]2C[C@@H]1N(C)C(=O)NC1CCCCC1,-52*,-4,-4,-1,.,9
COc1ccc(/C=C2\CCC/C(=C\C=N\N(C)C)C2=O)cc1,-20*,-1,0,0,.,6
COc1cccc(NC(=O)N[C@@H]2C=C[C@H](CC(=O)N3CCOCC3)O[C@H]2CO)c1,0,0,0,-4,0,-1
Cc1nc(C(=O)NNC(=O)c2cccc(Cl)c2)c(C(F)(F)F)o1,-27*,-1,3,-2,0,-4
Oc1ccc(N=Nc2ccccc2-c2nn[nH]n2)c(O)c1,-31*,-3,6,17*,-1,0
O=C(Nc1cccc(NC(=O)c2cccs2)c1)c1ccc2c(c1)OCO2,-34*,1,-3,1,-3,0
O=C(CCN1C(=O)/C(=C/c2ccccc2Cl)SC1=S)Nc1ccccc1C(=O)O,-41,0,3,18*,.,-12
SMILES,rRNA inh HTS,S100A4 MyoIIA,ERAP1 inh,SIRT5 block,E-selectin induc,AF4-AF9 inh
CC(=O)NCCCc1nc2ccccc2n1Cc1cc(C)ccc1C,6,-3,-1,-1,.,1
CC(C)CC(=O)Nc1ccc(-c2nc3ccccc3c(=O)[nH]2)cc1,.,-13,-8,16*,6,-6
C[C@@H]1CN([C@H](C)CO)C(=O)c2c(c3ccccc3n2C)-c2ccccc2CO[C@H]1CN(C)S(=O)(=O)c1ccc(C(F)(F)F)cc1,1,2,2,25*,-1,-1
O=[N+]([O-])c1ccc(C[n+]2ccc(Cc3ccccc3)cc2)cc1,11,-3,12,-6,.,2
COc1ccccc1N1CCN(C(=O)c2oc3ccc(Br)cc3c2C)CC1,-10,-3,0,-1,0,-4
CCOc1ccc(-n2c(=S)sc3c(=O)[nH]c(SCC(=O)C(C)(C)C)nc32)cc1,-29*,-2,-1,1,.,-1
COc1ccc(S(=O)(=O)N(C)C[C@H]2OCCCC[C@H](C)Oc3ccc(NC(=O)Nc4ccc(F)cc4)cc3C(=O)N([C@H](C)CO)C[C@H]2C)cc1,0,-17,-1,17*!,0,3
Cc1nc(C)c(-c2ccn(S(=O)(=O)c3ccc(Cl)cc3)n2)o1,-19*,-11,8,-3,.,2
Cc1noc(C)c1NC(=O)Nc1ccc2c(c1)C(=O)N([C@H](C)CO)C[C@@H](C)[C@@H](CN(C)Cc1ccc(C(=O)Nc3ccccc3N)cc1)O2,0,7,2,19*,.,2
C[C@@H]1CN([C@@H](C)CO)S(=O)(=O)c2ccc(C#CC3CCCCC3)cc2O[C@H]1CN(C)Cc1cccnc1,-3,10,.,13,0,.
COc1ccccc1S(=O)(=O)N[C@H]1C=C[C@H](CC(=O)NCc2cc(F)cc(F)c2)O[C@@H]1CO,1,4,5,-5,0,-3
C[C@@H]1CN([C@@H](C)CO)C(=O)c2cccc(NC(=O)Nc3cccc4ccccc34)c2O[C@H]1CN(C)C(=O)Nc1ccccc1,-10,105*,-6,6,0,0
Nc1ncnc2nc[nH]c12,-17,6,1,44*!,-1,-3
Cc1cc(/C=C2\SC(=O)NC2=O)c(C)n1-c1ccc(N2CCOCC2)cc1,-24,-9,67*,-2,0,2
COc1ccc(S(=O)(=O)Nc2cccc3c2O[C@@H](CN(C)C(=O)NC(C)C)[C@@H](C)CN([C@@H](C)CO)C3=O)cc1,2,25,0,0,.,-2
COc1ccccc1C#Cc1ccc2c(c1)[C@H]1[C@H](CCN1C(=O)c1cccc(F)c1)[C@H](CO)N2,-6,15,-1,-29,0,2
Cc1cc(C(=O)N/N=C/c2ccc(-c3ccc([N+](=O)[O-])cc3C)o2)n[nH]1,-41*,9,2,11,.,1
Cc1ccc(-c2ccc([C@H]3[C@H]4CN(S(=O)(=O)c5cccc(C)c5)CCCCN4[C@H]3CO)cc2)cc1,.,-12,4,17*,.,-9

# Screening data deposited in PubChem by Broad Institute.
